We go through 13 molecules from ChEMBL document CHEMBL1125249, “Structure-affinity relationships of 12-sulfonyl derivatives of 5,8,8a,9,10,11,12,12a,13,13a-decahydro-6H-isoquino[2,1-g][1 ,6] naphthyridines at alpha-adrenoceptors” (J Med Chem, 1991).

For one experiment, the species on record is Cavia porcellus. The experiment in a line: In vitro reversal of inhibitory effect of UK - 14304 on the contractile response of guinea pig ileum to field stimulation. In kind it is functional, organism-based. To be noted: read-out: pA2 (converted). Put shortly:
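Ileum from female Dunkin-Hartley guinea pigs (250-300 g) held in Tyrode solution at 37 °C, gassed with O2, under 1 g tension. Field stimulation at 0.1 Hz (1-ms pulses, supramaximal voltage), with isometric contractions recorded. Cumulative UK-14304 curves were run, the second taken as control. Antagonist was then applied for 40 min before repeat agonist curves.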

The target of experiment [1] is T1, Adrenergic receptor alpha-2 (Rattus norvegicus) (UniProt P22086+P19328+P22909).
Experiment [2] concerns the target T1, Adrenergic receptor alpha-2 (Rattus norvegicus). The source holds these as a separate data set.
The target in experiment [3] is T2, Adrenergic receptor alpha-2 (Rattus norvegicus, UniProt P22086+P19328+P22909).
T2 sequence (P22086 whole entry): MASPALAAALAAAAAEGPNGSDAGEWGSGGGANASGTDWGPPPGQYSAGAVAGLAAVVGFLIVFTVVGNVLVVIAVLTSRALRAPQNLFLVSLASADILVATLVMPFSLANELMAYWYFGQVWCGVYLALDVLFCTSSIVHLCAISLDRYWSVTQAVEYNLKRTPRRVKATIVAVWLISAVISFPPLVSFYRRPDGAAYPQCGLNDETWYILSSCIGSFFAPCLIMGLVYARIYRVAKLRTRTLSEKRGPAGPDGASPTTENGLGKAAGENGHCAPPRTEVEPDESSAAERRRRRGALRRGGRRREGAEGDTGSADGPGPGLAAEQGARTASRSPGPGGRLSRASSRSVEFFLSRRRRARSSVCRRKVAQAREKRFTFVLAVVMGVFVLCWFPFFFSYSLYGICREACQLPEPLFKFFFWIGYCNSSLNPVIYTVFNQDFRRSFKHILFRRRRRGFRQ
T2 sequence (P19328 whole entry): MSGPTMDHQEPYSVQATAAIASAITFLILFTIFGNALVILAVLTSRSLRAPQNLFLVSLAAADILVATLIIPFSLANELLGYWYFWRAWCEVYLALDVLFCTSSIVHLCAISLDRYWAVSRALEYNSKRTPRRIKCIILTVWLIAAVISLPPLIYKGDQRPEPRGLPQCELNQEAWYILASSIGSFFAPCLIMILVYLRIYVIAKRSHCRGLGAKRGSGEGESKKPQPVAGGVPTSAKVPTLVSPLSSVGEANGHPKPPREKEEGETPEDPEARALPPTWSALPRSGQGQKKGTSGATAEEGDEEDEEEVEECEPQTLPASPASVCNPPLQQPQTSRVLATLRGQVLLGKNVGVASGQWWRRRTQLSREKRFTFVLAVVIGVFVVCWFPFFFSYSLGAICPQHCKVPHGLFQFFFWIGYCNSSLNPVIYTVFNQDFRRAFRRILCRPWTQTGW
T2 sequence (P22909 whole entry): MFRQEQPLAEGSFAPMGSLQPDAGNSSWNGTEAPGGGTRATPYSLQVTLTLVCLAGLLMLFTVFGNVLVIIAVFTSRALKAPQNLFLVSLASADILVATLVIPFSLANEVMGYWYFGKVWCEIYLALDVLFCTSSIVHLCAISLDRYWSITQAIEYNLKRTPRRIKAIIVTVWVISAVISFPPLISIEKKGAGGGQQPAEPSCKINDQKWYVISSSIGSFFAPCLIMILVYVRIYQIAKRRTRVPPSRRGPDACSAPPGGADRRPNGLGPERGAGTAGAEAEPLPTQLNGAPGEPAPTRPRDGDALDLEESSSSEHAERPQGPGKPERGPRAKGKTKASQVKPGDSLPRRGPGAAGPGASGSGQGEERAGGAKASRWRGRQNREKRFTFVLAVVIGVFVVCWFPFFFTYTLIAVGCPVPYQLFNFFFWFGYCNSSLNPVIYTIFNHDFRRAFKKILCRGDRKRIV
The experiment in a line: Binding affinity to alpha-2 adrenergic receptor determined by measurement of [3H]yohimbine displacement from rat cortical membrane.

The target of experiment [4] is T3, Adrenergic receptor alpha-1 (Rattus norvegicus, UniProt P15823+P23944+P43140).
T3 sequence (P15823 whole entry): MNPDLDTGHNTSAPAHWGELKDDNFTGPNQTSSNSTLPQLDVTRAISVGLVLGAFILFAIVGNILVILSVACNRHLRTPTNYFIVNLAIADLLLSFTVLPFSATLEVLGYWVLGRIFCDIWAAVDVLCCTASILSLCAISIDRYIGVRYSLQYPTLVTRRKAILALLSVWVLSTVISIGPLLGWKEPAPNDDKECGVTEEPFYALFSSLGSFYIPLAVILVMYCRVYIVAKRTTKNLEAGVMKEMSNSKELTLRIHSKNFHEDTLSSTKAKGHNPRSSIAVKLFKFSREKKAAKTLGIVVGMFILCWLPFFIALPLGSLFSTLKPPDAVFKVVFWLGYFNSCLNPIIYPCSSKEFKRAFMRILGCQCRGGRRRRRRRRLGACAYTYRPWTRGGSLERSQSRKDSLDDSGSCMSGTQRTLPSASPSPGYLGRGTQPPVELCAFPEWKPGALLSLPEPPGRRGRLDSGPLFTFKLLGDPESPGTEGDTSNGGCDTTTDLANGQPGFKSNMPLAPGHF
T3 sequence (P23944 whole entry): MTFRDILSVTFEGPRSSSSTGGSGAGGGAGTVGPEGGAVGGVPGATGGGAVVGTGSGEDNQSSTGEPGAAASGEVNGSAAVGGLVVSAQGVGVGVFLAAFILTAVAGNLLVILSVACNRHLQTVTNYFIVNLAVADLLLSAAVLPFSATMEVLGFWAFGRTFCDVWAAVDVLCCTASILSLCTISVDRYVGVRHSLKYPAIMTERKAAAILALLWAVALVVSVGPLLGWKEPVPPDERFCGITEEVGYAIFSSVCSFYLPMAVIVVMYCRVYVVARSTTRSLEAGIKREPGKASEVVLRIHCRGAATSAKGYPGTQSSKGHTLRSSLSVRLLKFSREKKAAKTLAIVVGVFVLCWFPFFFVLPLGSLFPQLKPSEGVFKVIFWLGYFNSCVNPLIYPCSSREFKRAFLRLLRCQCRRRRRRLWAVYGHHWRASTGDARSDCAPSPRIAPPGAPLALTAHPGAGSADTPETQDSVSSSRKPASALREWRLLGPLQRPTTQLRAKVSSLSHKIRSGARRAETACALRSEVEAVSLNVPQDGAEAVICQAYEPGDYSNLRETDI
T3 sequence (P43140 whole entry): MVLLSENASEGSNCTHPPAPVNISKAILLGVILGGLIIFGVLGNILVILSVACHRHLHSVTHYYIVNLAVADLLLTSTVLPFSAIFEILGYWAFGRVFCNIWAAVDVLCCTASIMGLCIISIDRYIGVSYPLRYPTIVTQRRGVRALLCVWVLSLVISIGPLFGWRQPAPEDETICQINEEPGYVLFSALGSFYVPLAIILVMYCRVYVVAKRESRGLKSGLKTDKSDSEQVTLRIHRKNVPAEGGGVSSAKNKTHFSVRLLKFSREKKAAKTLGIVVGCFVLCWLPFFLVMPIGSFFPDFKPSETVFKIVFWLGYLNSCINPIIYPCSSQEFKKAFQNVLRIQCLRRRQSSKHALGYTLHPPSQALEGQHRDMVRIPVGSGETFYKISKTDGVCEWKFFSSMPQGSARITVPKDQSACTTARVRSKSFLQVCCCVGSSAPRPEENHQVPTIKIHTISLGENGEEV
The experiment in a line: Binding affinity to alpha-1 adrenergic receptor determined by measurement of [3H]prazosin displacement from rat cortical membrane. Put shortly:
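Male Sprague-Dawley rat (150-200 g) cerebral cortex membranes, washed in 50 mM Tris-HCl/0.5 mM EDTA pH 7.4. 250 µg membrane protein incubated with 0.5 nM [3H]prazosin for 30 min at 25 °C in a 0.5 mL volume. Nonspecific binding defined by 10 µM phentolamine. IC50 estimated graphically; Ki calculated by Cheng-Prusoff.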

Molecules are shown by their SMILES. Some results are limits rather than exact numbers.

As to `COc1ccc2c(c1)CCN1C[C@H]3CCCN(S(C)(=O)=O)[C@@H]3C[C@@H]21`, the Kb in the experiment listed under Cavia porcellus was 0.2 nM. Besides, the ID50 in experiment [1] was 0.0065 mg/kg; in experiment [2] it was 0.095 mg/kg.
For the molecule `COc1ccc2c(c1)CCN1C[C@H]3CCCN(S(C)(=O)=O)[C@H]3C[C@@H]21` [DELEQUAMINE], the “Log Ki” value in experiment [3] was -9.18; in experiment [4], -4.99. The Kb in the experiment listed under Cavia porcellus is 0.2 nM. Moreover, the ID50 was found to be 0.013 mg/kg in experiment [1] and 0.21 mg/kg in experiment [2].
For `COc1ccc(S(=O)(=O)N2CCC[C@@H]3CN4CCc5ccccc5[C@@H]4C[C@@H]32)cc1`, the entries for the “Log Ki” value in experiment [3] and in experiment [4] were -9.34 and -5.31, respectively. The Kb in the experiment filed under Cavia porcellus was 1.58 nM. The ID50 in experiment [1] is 0.18 mg/kg; in experiment [2], above 3 mg/kg.
As for `c1ccc2c(c1)OCC(C1=NCCN1)O2` (centres undefined) [IDAZOXAN], the Kb in the experiment listed under Cavia porcellus was 3.98 nM. The ID50 in experiment [1] is 0.017 mg/kg; in experiment [2], 1.2 mg/kg.
As to `CCCS(=O)(=O)N1CCC[C@@H]2CN3CCc4ccccc4[C@@H]3C[C@@H]21`, the “Log Ki” value is -8.73 in experiment [3] and -5.29 in experiment [4]. Also, the Kb in the experiment filed under Cavia porcellus was 0.398 nM. Also, the ID50 was found to be 0.019 mg/kg in experiment [1] and 1.4 mg/kg in experiment [2].
Taken in the same sequence, the figures for `CS(=O)(=O)N1CCC[C@@H]2CN3CCc4cc5c(cc4[C@@H]3C[C@@H]21)OCO5` were -9.18, -5.14, 1 nM, 0.06 mg/kg and 0.76 mg/kg.
Taken in the same sequence, the figures for `CCCCS(=O)(=O)N1CCC[C@@H]2CN3CCc4ccccc4[C@@H]3C[C@@H]21` were -8.9, -5.64, 1.26 nM, 0.036 mg/kg and 0.9 mg/kg.
Regarding `CCS(=O)(=O)N1CCC[C@@H]2CN3CCc4ccccc4[C@@H]3C[C@@H]21`, the “Log Ki” value in experiment [3] is -8.82; in experiment [4], -4.97. Also, the Kb in the experiment listed under Cavia porcellus is 5.01 nM. The values for the ID50 in experiment [1] and in experiment [2] were 0.019 mg/kg and 1.1 mg/kg, respectively.
Taken in the same sequence, the figures for `CC(C)CS(=O)(=O)N1CCC[C@@H]2CN3CCc4ccccc4[C@@H]3C[C@@H]21` were -8.77, -5.37, 0.316 nM, 0.034 mg/kg and 0.85 mg/kg.
Taken in the same sequence, the figures for `COc1ccc2c(c1)CCN1C[C@H]3CCCN(S(=O)(=O)N(C)C)[C@@H]3C[C@@H]21` were -8.97, -5.57, 0.501 nM, 0.027 mg/kg and 0.17 mg/kg.
Regarding `O=S(=O)(c1ccccc1)N1CCC[C@@H]2CN3CCc4ccccc4[C@@H]3C[C@@H]21`, the entries for the “Log Ki” value in experiment [3] and in experiment [4] were -8.81 and -5.31, respectively. Further, the ID50 in experiment [1] is 0.053 mg/kg; in experiment [2] it was above 10 mg/kg.
In the case of `COc1ccc2c(c1)CCN1C[C@H]3CCCN(S(=O)(=O)CC(C)C)[C@H]3C[C@@H]21`, the “Log Ki” value in experiment [3] is given as -8.77; in experiment [4], -5.41. Moreover, the ID50 was found to be 0.022 mg/kg in experiment [1] and 0.41 mg/kg in experiment [2].
With `COc1ccc2c(c1)CCN1C[C@@H]3CCCN(S(C)(=O)=O)[C@@H]3C[C@H]21`, the “Log Ki” value in experiment [3] is recorded as -6.32; in experiment [4] it was below -5. Also, in the experiment listed under Cavia porcellus, the Kb was 316 nM. In addition, the ID50 in experiment [1] and in experiment [2] was above 10 mg/kg in each case.
